# Data published in the M2OR odorant receptor database.
# Columns and labels:
# Details in all cases: stereoisomer not certain
# [1] = molecular target: OR51Q1 (Homo sapiens) (UniProt Q8NH59)
# Procedure, shortened: (§1)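 Each receptor–molecule pair is labelled responsive or non-responsive (inactive) according to whether the original authors judged the measured signal statistically different from baseline. The data were taken from the main text and supplementary material of published papers and checked for typos and inconsistencies. Assay methods differed by source, with transient luciferase assays in mammalian cell lines being common.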
# [2] = molecular target: OR51S1 (Homo sapiens) (UniProt Q8NGJ8)
# Chain of OR51S1 (Homo sapiens) (Q8NGJ8 whole entry): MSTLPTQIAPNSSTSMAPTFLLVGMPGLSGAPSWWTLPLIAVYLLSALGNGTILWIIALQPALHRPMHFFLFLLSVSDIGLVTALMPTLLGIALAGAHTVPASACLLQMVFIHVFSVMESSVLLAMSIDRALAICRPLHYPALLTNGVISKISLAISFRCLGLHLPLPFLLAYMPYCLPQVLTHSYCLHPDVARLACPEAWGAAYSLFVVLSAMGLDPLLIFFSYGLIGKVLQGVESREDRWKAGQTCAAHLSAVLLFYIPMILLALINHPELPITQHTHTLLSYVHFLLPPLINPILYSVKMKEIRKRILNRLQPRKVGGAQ
# Procedure, shortened: as §1
# [3] = molecular target: OR51V1 (Homo sapiens) (UniProt Q9H2C8)
# Chain of OR51V1 (Homo sapiens) (Q9H2C8 whole entry): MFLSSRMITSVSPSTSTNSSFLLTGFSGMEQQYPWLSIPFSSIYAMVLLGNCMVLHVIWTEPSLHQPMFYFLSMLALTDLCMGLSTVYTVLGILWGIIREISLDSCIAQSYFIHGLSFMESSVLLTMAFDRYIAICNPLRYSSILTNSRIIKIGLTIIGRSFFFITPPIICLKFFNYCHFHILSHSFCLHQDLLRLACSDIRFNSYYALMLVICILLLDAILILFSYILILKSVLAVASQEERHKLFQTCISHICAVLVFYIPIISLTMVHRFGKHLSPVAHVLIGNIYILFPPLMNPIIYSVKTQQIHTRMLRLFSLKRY
# Procedure, shortened: as §1
# [4] = molecular target: OR52A1 (Homo sapiens) (UniProt Q9UKL2)
# Chain of OR52A1 (Homo sapiens) (Q9UKL2 whole entry): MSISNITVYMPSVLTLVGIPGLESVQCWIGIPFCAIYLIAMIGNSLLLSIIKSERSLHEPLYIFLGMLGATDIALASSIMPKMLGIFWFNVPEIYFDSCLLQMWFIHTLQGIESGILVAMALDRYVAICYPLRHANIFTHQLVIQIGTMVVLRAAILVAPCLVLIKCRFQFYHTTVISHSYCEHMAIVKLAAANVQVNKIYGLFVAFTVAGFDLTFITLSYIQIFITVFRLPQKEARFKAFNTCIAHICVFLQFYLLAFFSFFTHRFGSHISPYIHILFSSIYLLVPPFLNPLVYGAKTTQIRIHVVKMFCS
# Procedure, shortened: as §1
# [5] = molecular target: OR52A5 (Homo sapiens) (UniProt Q9H2C5)
# Chain of OR52A5 (Homo sapiens) (Q9H2C5 whole entry): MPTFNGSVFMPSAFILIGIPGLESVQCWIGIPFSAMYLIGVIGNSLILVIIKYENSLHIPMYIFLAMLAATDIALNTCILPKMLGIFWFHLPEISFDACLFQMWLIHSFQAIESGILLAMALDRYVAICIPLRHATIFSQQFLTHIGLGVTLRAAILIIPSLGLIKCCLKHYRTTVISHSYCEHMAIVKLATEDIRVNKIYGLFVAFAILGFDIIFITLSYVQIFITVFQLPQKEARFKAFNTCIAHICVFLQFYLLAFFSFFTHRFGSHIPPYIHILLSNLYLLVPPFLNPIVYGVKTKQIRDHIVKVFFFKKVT
# Procedure, shortened: as §1
# [6] = molecular target: OR52B2 (Homo sapiens) (UniProt Q96RD2)
# Chain of OR52B2 (Homo sapiens) (Q96RD2 whole entry): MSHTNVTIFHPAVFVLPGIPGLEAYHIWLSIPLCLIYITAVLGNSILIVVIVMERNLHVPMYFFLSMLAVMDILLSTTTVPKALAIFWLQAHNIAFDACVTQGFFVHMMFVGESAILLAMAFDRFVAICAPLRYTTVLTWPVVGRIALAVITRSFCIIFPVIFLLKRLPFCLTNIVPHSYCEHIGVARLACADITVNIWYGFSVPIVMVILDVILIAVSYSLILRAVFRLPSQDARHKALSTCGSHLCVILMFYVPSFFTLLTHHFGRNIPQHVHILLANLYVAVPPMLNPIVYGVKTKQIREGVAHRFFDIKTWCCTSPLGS
# Procedure, shortened: as §1
# [7] = molecular target: OR52B4 (Homo sapiens) (UniProt Q8NGK2)
# Chain of OR52B4 (Homo sapiens) (Q8NGK2 whole entry): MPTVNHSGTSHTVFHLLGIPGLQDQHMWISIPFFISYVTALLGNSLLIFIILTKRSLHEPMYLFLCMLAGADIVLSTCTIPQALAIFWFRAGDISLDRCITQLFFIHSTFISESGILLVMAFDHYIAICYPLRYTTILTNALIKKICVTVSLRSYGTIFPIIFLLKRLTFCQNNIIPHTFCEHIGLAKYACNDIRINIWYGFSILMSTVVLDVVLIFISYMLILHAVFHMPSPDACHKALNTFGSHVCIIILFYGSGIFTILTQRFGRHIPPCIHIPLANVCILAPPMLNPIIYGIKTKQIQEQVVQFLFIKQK
# Procedure, shortened: as §1
# [8] = molecular target: OR52B6 (Homo sapiens) (UniProt Q8NGF0)
# Chain of OR52B6 (Homo sapiens) (Q8NGF0 whole entry): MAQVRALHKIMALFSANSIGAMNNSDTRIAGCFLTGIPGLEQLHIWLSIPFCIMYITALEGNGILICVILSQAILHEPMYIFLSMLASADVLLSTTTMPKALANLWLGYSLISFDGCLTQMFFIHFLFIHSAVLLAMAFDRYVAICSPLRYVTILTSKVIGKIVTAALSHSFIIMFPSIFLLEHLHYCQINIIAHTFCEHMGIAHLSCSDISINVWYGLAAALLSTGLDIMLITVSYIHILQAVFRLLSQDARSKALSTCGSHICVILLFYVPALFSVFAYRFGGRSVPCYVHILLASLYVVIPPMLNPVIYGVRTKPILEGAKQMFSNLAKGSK
# Procedure, shortened: as §1
# [9] = molecular target: T1, OR52D1 (Homo sapiens) (UniProt Q9H346)
# T1 sequence (whole entry): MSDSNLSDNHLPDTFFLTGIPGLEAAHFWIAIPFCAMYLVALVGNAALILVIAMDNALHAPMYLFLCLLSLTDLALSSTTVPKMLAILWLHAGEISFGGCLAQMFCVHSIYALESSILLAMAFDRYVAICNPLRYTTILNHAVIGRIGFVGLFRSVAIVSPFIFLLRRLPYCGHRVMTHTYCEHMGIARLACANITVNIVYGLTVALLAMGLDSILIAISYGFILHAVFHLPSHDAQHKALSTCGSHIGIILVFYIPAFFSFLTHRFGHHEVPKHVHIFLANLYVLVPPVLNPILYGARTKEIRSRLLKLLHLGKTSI
# Procedure, shortened: as §1
# [10] = molecular target: OR52E1 (Homo sapiens) (UniProt Q8NGJ3)
# Chain of OR52E1 (Homo sapiens) (Q8NGJ3 whole entry): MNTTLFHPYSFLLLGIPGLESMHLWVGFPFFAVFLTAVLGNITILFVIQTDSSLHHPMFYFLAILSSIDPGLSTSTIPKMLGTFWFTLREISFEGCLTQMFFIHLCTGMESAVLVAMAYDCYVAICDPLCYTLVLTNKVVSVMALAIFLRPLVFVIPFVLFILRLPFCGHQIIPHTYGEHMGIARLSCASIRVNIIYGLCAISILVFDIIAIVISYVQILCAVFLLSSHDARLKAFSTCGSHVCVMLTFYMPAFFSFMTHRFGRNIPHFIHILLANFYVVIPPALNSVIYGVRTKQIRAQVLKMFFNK
# Procedure, shortened: as §1
# [11] = molecular target: OR52E2 (Homo sapiens) (UniProt Q8NGJ4)
# Chain of OR52E2 (Homo sapiens) (Q8NGJ4 whole entry): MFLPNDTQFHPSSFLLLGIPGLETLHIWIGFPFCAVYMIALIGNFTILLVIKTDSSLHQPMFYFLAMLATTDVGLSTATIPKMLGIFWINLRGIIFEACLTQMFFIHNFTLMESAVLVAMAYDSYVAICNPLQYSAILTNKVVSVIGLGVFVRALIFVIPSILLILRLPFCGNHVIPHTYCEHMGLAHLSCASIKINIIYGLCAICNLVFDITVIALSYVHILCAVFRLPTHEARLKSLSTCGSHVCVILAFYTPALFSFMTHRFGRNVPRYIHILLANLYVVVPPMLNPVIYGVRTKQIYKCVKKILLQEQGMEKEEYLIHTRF
# Procedure, shortened: as §1
# [12] = molecular target: OR52E4 (Homo sapiens) (UniProt Q8NGH9)
# Chain of OR52E4 (Homo sapiens) (Q8NGH9 whole entry): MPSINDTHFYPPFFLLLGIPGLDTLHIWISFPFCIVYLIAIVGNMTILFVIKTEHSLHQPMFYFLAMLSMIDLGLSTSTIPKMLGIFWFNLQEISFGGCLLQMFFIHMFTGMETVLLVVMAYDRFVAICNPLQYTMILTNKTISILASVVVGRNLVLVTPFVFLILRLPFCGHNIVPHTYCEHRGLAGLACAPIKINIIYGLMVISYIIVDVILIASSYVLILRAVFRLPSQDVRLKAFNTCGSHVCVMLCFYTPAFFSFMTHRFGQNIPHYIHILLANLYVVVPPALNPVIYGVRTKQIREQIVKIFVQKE
# Procedure, shortened: as §1
# [13] = molecular target: OR52E6 (Homo sapiens) (UniProt Q96RD3)
# Chain of OR52E6 (Homo sapiens) (Q96RD3 whole entry): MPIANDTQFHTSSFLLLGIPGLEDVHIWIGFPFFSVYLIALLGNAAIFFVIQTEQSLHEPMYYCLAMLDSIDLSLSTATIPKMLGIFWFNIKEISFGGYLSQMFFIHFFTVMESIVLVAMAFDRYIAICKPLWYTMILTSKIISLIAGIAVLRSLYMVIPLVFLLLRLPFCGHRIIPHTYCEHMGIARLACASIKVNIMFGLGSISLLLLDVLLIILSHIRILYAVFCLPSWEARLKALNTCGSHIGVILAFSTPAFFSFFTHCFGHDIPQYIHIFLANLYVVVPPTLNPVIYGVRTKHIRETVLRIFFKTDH
# Procedure, shortened: as §1
# [14] = molecular target: OR52I1 (Homo sapiens) (UniProt Q8NGK6)
# Chain of OR52I1 (Homo sapiens) (Q8NGK6 whole entry): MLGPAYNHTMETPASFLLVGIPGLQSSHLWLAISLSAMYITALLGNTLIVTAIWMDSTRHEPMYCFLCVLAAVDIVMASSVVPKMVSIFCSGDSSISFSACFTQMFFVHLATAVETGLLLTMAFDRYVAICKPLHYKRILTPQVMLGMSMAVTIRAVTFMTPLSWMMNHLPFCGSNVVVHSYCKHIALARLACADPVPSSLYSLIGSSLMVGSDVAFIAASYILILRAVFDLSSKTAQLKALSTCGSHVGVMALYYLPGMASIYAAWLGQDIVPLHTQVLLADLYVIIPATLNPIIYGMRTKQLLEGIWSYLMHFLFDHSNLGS
# Procedure, shortened: as §1
# [15] = molecular target: OR52I2 (Homo sapiens) (UniProt Q8NH67)
# Procedure, shortened: as §1
# [16] = molecular target: OR52J3 (Homo sapiens) (UniProt Q8NH60)
# Chain of OR52J3 (Homo sapiens) (Q8NH60 whole entry): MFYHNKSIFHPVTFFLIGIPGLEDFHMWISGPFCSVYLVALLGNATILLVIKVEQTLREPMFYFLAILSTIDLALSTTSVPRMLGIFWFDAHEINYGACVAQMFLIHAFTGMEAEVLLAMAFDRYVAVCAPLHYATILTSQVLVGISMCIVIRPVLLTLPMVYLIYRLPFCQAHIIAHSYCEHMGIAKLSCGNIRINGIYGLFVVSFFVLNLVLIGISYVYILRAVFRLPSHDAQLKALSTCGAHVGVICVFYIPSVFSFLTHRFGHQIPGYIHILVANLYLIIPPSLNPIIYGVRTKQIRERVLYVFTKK
# Procedure, shortened: as §1
# [17] = molecular target: OR52K1 (Homo sapiens) (UniProt Q8NGK4)
# Chain of OR52K1 (Homo sapiens) (Q8NGK4 whole entry): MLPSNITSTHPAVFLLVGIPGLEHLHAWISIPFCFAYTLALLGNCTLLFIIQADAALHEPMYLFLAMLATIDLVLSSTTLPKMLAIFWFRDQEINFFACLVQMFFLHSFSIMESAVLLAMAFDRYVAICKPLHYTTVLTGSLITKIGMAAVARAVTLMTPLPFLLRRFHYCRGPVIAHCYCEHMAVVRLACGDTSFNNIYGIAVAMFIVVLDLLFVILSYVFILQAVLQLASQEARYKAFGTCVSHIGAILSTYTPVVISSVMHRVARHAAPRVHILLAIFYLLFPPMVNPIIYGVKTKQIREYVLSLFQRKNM
# Procedure, shortened: as §1
# [18] = molecular target: OR51T1 (Homo sapiens) (UniProt Q8NGJ9)
# Procedure, shortened: as §1
# [19] = molecular target: OR52A4P (Homo sapiens) (UniProt A6NMU1)
# Procedure, shortened: as §1
# [20] = molecular target: OR52E5 (Homo sapiens) (UniProt Q8NH55)
# Procedure, shortened: as §1
# 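Note: active if original authors judged signal statistically different from baseline.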
# Chain of OR51Q1 (Homo sapiens) (Q8NH59 whole entry): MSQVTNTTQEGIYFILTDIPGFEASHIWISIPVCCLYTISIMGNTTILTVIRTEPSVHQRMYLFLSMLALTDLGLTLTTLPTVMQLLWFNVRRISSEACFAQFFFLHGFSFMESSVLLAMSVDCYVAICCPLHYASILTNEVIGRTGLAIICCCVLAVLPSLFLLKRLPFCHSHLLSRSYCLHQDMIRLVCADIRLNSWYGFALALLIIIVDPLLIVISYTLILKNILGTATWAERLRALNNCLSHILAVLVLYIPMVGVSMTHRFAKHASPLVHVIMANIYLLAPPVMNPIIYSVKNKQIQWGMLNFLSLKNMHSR
structure (smiles),measurement,setting,value
C=CCOC(=O)Cc1ccccc1,odorant receptor agonist call,[1],inactive
same,odorant receptor agonist call,[2],inactive
same,odorant receptor agonist call,[3],inactive
same,odorant receptor agonist call,[4],inactive
same,odorant receptor agonist call,[5],inactive
same,odorant receptor agonist call,[6],inactive
same,odorant receptor agonist call,[7],inactive
same,odorant receptor agonist call,[8],inactive
same,odorant receptor agonist call,[9],inactive
same,odorant receptor agonist call,[10],inactive
same,odorant receptor agonist call,[11],inactive
same,odorant receptor agonist call,[12],inactive
same,odorant receptor agonist call,[13],inactive
same,odorant receptor agonist call,[14],inactive
same,odorant receptor agonist call,[15],inactive
same,odorant receptor agonist call,[16],inactive
same,odorant receptor agonist call,[17],inactive
C=CCc1ccc2c(c1)OCO2,odorant receptor agonist call,[9],inactive
O=Cc1ccccc1,odorant receptor agonist call,[9],active
Cc1c([N+](=O)[O-])c(C)c([N+](=O)[O-])c(C(C)(C)C)c1[N+](=O)[O-],odorant receptor agonist call,[1],inactive
same,odorant receptor agonist call,[2],inactive
same,odorant receptor agonist call,[18],inactive
same,odorant receptor agonist call,[3],inactive
same,odorant receptor agonist call,[4],inactive
same,odorant receptor agonist call,[19],inactive
same,odorant receptor agonist call,[5],inactive
same,odorant receptor agonist call,[6],inactive
same,odorant receptor agonist call,[7],inactive
same,odorant receptor agonist call,[8],inactive
same,odorant receptor agonist call,[9],inactive
same,odorant receptor agonist call,[10],inactive
same,odorant receptor agonist call,[11],inactive
same,odorant receptor agonist call,[12],inactive
same,odorant receptor agonist call,[20],inactive
same,odorant receptor agonist call,[13],inactive
same,odorant receptor agonist call,[14],inactive
same,odorant receptor agonist call,[15],inactive
same,odorant receptor agonist call,[16],inactive
same,odorant receptor agonist call,[17],inactive
CC(C=O)Cc1ccc2c(c1)OCO2 (stereo not given),odorant receptor agonist call,[9],active
CC(=O)CCc1ccc2c(c1)OCO2,odorant receptor agonist call,[9],inactive
c1ccncc1,odorant receptor agonist call,[9],inactive
C=CCc1ccc(OC)cc1,odorant receptor agonist call,[9],active
COc1ccc(C=O)cc1,odorant receptor agonist call,[9],active
O=CC=Cc1ccccc1,odorant receptor agonist call,[9],active
